Rows were chosen to be rich in hits. Some 2.8% of all compounds tested hit in one or more screens of this group.
Rad51 HR inh = Rad51 (human) homologous recombination inhibition; AID 1385; Q06609; hit rate 0.085% among 200,000; hRad51 DNA strand exchange, fluorescence dequenching; inhibition, % at 10 µM;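 active means inhibition above 40% at the single screening dose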;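 further: 0% = DMSO control wells and 100% = blanks with heterologous ssDNA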
Target sequence (Q06609 whole entry, looked up): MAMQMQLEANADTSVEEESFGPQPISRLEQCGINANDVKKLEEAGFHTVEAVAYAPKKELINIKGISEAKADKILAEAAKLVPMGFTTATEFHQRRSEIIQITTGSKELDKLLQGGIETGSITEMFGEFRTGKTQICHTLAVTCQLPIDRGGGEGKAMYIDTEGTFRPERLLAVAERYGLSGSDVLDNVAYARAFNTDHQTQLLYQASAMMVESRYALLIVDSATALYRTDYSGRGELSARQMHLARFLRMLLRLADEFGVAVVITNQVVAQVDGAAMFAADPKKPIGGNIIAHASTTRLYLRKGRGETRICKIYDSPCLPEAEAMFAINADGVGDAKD
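material = hRad51 filaments on single-stranded DNA | reagent = Donor/quencher-labelled 47-bp dsDNA substrate | compound = 10 µM final, single point | schedule = strand-exchange reaction 15 min at room temperature | measured by = fluorescein emission 520 nm, excitation 485 nm | read-out basis = % inhibition versus plate control and blank means | benchmarks = plate controls and plate blanks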
Measles CPE = protection of cells from measles virus | protection (pct of control), % at 4 µM | Measles virus-infected cells, CPE protection, absorbance | hit rate 1.5% among 140,000; in the data active means protection mostly above about 24%, no sharp cut-off; inactive means mostly below about 26%
NPY-Y2 PAM-ag = human NPY-Y2 potentiation or agonism, primary screen | P49146 | cells expressing NPY-Y2, potentiator/agonist read-out | activation, % at 3.6 µM | hit rate 0.45% among 220,000 | AID 1359; in the data active means activation above about 27%;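 further: cells stimulated with NPY near EC25 plus isoproterenol at EC100; 0% = vehicle plus submaximal agonist and 100% = vehicle plus saturating agonist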
NPY Y2 blocker = NPY-Y2 (human) receptor antagonism; hit rate 0.99% among 140,000; AID 793; P49146; NPY-Y2 expressing cells, antagonist mode; inhibition, % at 2.7 µM; in the data active means inhibition above about 17%;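 further: 0% = vehicle with agonist challenge and 100% = reference antagonist with challenge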
NPY Y1 blocker = antagonists of human neuropeptide Y receptor Y1 | P25929 | HEK293-CNG Y1 cells, membrane potential fluorescence; NPY at EC95, then isoproterenol | inhibition, % at 3.6 µM | hit rate 1% among 200,000 | AID 1040;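 active means inhibition above the campaign mean inhibition of all tested compounds plus 3 SD, cut at about 20% in these data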;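 further: 0% = DMSO wells given NPY plus isoproterenol and 100% = isoproterenol alone without NPY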
Target sequence (P25929 whole entry, looked up): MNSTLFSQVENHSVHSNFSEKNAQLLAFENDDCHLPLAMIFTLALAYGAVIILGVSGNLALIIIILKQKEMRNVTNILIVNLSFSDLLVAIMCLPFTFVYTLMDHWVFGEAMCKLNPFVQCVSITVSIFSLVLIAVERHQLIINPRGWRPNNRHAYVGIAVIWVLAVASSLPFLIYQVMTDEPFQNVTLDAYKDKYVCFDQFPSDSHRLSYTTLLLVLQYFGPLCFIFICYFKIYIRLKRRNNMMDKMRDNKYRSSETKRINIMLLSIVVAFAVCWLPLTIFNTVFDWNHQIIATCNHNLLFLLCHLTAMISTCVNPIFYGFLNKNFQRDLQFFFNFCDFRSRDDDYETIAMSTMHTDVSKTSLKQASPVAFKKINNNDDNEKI
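Material: HEK293 Y1/CNG channel cell line; also added: NPY (25 nM), isoproterenol (1 µM), Ro 20-1724 (25 µM); doses: one concentration, 3.6 µM, in 0.4% DMSO; schedule: compound incubation 1 h at room temperature, readout 45 min post-stimulation; technique: membrane potential fluorescence; measure: fluorescence ratio normalized to % inhibition between controls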
NPY-Y1 PAM-ag = potentiators or agonists of human neuropeptide Y receptor Y1; NPY-Y1 expressing cells, potentiator/agonist activation; hit rate 0.37% among 220,000; AID 1304; activation, % at 3.6 µM; P25929; in the data active means activation above about 33%, passing the limit was not always enough;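 further: cells stimulated with NPY at EC10 then isoproterenol at EC100; 0% = low agonist plus stimulus and 100% = saturating agonist plus stimulus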
An asterisk follows results filed as active.

How did Cc1cc(C)nc(NS(=O)(=O)c2ccc(NC(=O)C3(c4ccccc4)CCCC3)cc2)n1 do in these assays?
Rad51 HR inh: 9; Measles CPE: 5; NPY-Y2 PAM-ag: 9; NPY Y2 blocker: -1; NPY Y1 blocker: -2; NPY-Y1 PAM-ag: 8

Results for C=CCc1cc(OC)ccc1OCC(O)CN1CCN(c2ccc(OC)cc2)CC1 (centres undefined) ?
Rad51 HR inh: 0; Measles CPE: 8; NPY-Y2 PAM-ag: 4; NPY Y2 blocker: 4; NPY Y1 blocker: 5; NPY-Y1 PAM-ag: 20

Results for COc1ccc(Nc2c([N+](=O)[O-])ccc3c2=NC2(CCCCC2)N=3)cc1 ?
NPY-Y2 PAM-ag: 38*; NPY Y1 blocker: -15; NPY-Y1 PAM-ag: 44*

Results for O=C(c1ccccn1)N(Cc1ccco1)C1(C(=O)NC2CCCC2)CCCCC1 ?
Rad51 HR inh: -2; Measles CPE: 4; NPY-Y2 PAM-ag: -7; NPY Y2 blocker: 53*; NPY Y1 blocker: 34*; NPY-Y1 PAM-ag: 0

Results for O=C1c2ccccc2-c2c1cccc2C(=O)N1CCCCCC1 ?
Measles CPE: 1; NPY-Y2 PAM-ag: 7; NPY Y2 blocker: 8; NPY Y1 blocker: 10; NPY-Y1 PAM-ag: 9

Results for Cc1cc(C)c(C(=O)Nc2ccc(Br)c(C(F)(F)F)c2)c(C)c1 ?
Rad51 HR inh: 3; Measles CPE: 22; NPY-Y2 PAM-ag: -20; NPY Y2 blocker: 30*; NPY Y1 blocker: 28*; NPY-Y1 PAM-ag: -34

Results for COC(=O)CNC(c1ccccc1)c1cc(C)ccc1NC(=O)CNC(=O)OCc1ccccc1 (centres undefined) ?
Rad51 HR inh: -11; Measles CPE: 12; NPY-Y2 PAM-ag: -22; NPY Y2 blocker: 38*; NPY Y1 blocker: 29*; NPY-Y1 PAM-ag: -34

Results for COCC(=O)Nc1cccc(C(F)(F)F)c1 ?
Rad51 HR inh: 5; Measles CPE: 37*; NPY-Y2 PAM-ag: 12; NPY Y2 blocker: 3; NPY Y1 blocker: -6; NPY-Y1 PAM-ag: -7

Results for CN(C)S(=O)(=O)c1ccc(-c2csc(N/N=C/c3ccc(O)cc3)n2)cc1 ?
Rad51 HR inh: 6; NPY-Y2 PAM-ag: -9; NPY-Y1 PAM-ag: 24

What do the screens show for `N/C(=N\OC(=O)Nc1ccccc1)c1ncc([N+](=O)[O-])s1`?
NPY-Y2 PAM-ag: 17; NPY-Y1 PAM-ag: 9

Results for CC(CCc1ccccc1)NC(=O)C1CCCN(c2nnc(-n3cccc3)s2)C1 (centres undefined) ?
Rad51 HR inh: -4; Measles CPE: 35*; NPY-Y2 PAM-ag: -14; NPY Y2 blocker: 5; NPY Y1 blocker: 7; NPY-Y1 PAM-ag: -35

How did CC1CCN(c2ccccc2NC(=S)NC(=O)C(C)(C)C)CC1 do in these assays?
Rad51 HR inh: -14; NPY-Y2 PAM-ag: -7; NPY Y1 blocker: 7; NPY-Y1 PAM-ag: 1

What do the screens show for `O=[N+]([O-])c1ccc(OCC(O)CNC2CCCC2)cc1` (centres undefined)?
NPY-Y2 PAM-ag: -25; NPY-Y1 PAM-ag: -40

What do the screens show for `COC(=O)c1cn(NC(=O)c2ccncc2)c(=O)c2ccccc12`?
Rad51 HR inh: 3; Measles CPE: 2; NPY-Y2 PAM-ag: -17; NPY Y2 blocker: 3; NPY Y1 blocker: 1; NPY-Y1 PAM-ag: -24

Results for CCCN(CCC)CCCNC(=S)Nc1ccc2nc(N3CCCC3)cc(C)c2c1 ?
Rad51 HR inh: 2; NPY-Y2 PAM-ag: -11; NPY Y1 blocker: 22*; NPY-Y1 PAM-ag: -25

What do the screens show for `CCN1C=CC(=C2C(=O)c3ccccc3C2=O)C=C1`?
Rad51 HR inh: -2; Measles CPE: 40*; NPY-Y2 PAM-ag: 8; NPY Y2 blocker: 1; NPY Y1 blocker: -9; NPY-Y1 PAM-ag: -2

How did COc1cccc(CN2CCN(S(=O)(=O)c3ccc(Br)cc3)CC2)c1 do in these assays?
Rad51 HR inh: 4; Measles CPE: 3; NPY-Y2 PAM-ag: -3; NPY Y2 blocker: 5; NPY Y1 blocker: 0; NPY-Y1 PAM-ag: -21

What do the screens show for `CC1=C(C#N)C(c2cccnc2)C2=C(CC(c3ccc(Cl)cc3)CC2=O)N1` (centres undefined)?
Rad51 HR inh: -6; Measles CPE: 8; NPY-Y2 PAM-ag: -4; NPY Y2 blocker: 10; NPY Y1 blocker: 8; NPY-Y1 PAM-ag: -6

How did CCOC(=O)C/C(C)=N/NC(=O)C1CC1(c1ccccc1)c1ccccc1 (centres undefined) do in these assays?
Rad51 HR inh: 10; NPY-Y2 PAM-ag: -1; NPY Y2 blocker: -1; NPY Y1 blocker: 3; NPY-Y1 PAM-ag: -10

Results for CC(C)(C)NC(=S)NC1CC1 ?
Rad51 HR inh: 9; NPY-Y2 PAM-ag: 3; NPY-Y1 PAM-ag: 18

How did CCOc1ccc(/C=C/[N+](=O)[O-])c2ccccc12 do in these assays?
Rad51 HR inh: 1; Measles CPE: 1; NPY-Y2 PAM-ag: -11; NPY Y2 blocker: 27*; NPY Y1 blocker: 32*; NPY-Y1 PAM-ag: -15

Results for O=C(Nc1ccc(S(=O)(=O)Nc2ccc(F)cc2)cc1)c1ccc(CN2CCOCC2)cc1 ?
Rad51 HR inh: -3; NPY-Y2 PAM-ag: 14; NPY Y1 blocker: 4; NPY-Y1 PAM-ag: -6

What do the screens show for `O=C(CN1CCN(Cc2ccccc2Cl)CC1)N/N=C/c1ccco1`?
NPY-Y2 PAM-ag: -2; NPY-Y1 PAM-ag: 13

Results for CN(C1=C(N2CCCCC2)C(=O)c2ccccc2C1=O)c1ccccc1 ?
Rad51 HR inh: 7; Measles CPE: 9; NPY-Y2 PAM-ag: 37*; NPY Y2 blocker: -14; NPY Y1 blocker: -5; NPY-Y1 PAM-ag: 44*

Results for Cc1nc(N2CCOCC2)c2c(C)c(C(=O)Nc3ccccc3Cl)sc2n1 ?
Rad51 HR inh: -12; NPY-Y2 PAM-ag: -10; NPY Y1 blocker: 6; NPY-Y1 PAM-ag: -19

Results for Cc1ccc(-c2c(C(=O)N(C)Cc3ccccc3)oc(=O)c3ccccc23)cc1 ?
Rad51 HR inh: -2; Measles CPE: 8; NPY-Y2 PAM-ag: -20; NPY Y2 blocker: 34*; NPY Y1 blocker: 35*; NPY-Y1 PAM-ag: -29

What do the screens show for `CS(=O)(=O)c1ccc(C(=O)OCc2nnc(-c3ccc(Cl)cc3)o2)cc1[N+](=O)[O-]`?
Rad51 HR inh: -5; NPY-Y2 PAM-ag: 11; NPY Y1 blocker: -3; NPY-Y1 PAM-ag: 9

Results for O=C(Cc1cscn1)c1ccc(O)cc1O ?
Measles CPE: 36*; NPY-Y2 PAM-ag: 0; NPY Y2 blocker: -3; NPY Y1 blocker: -7; NPY-Y1 PAM-ag: 4

How did COc1ccc(CNCc2cccc(Oc3ccccc3)c2)cc1 do in these assays?
Rad51 HR inh: 0; NPY-Y2 PAM-ag: -42; NPY Y1 blocker: 21*; NPY-Y1 PAM-ag: -42

How did Cc1ccc(C)c(N(CC(N)=O)S(C)(=O)=O)c1 do in these assays?
Rad51 HR inh: 6; Measles CPE: 50*; NPY-Y2 PAM-ag: 4; NPY Y2 blocker: 2; NPY Y1 blocker: 7; NPY-Y1 PAM-ag: -5

How did Cc1ccc2nc(NC(=O)c3cc(-c4ccco4)nc4ccccc34)sc2c1 do in these assays?
Rad51 HR inh: -8; Measles CPE: 6; NPY-Y2 PAM-ag: -121; NPY Y2 blocker: 56*; NPY Y1 blocker: 54*; NPY-Y1 PAM-ag: -146
